From ChEMBL document CHEMBL1121557, “Chemistry, pharmacology, and structure-activity relationships with a new type of imidazolines exerting a specific bradycardic action at a cardiac site” (J Med Chem, 1980)
≈ marks a conversion by molar mass, not a printed value.

Legend:
[1] = Partition coefficient (logD7.4); details: octanol/water, pH 7.4
[2] = test system: Rattus norvegicus; assay: Dose required to decrease heart rate after iv injection to spinal rats; type: functional
In short: (§1)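 Male Chbb:THOM rats, 200–250 g, under pentobarbital sodium 50 mg/kg ip, atropine sulfate 1 mg/kg sc, trachea cannulated. Medulla cut at C1, brain destroyed, artificially ventilated. Jugular iv injections given cumulatively, dose doubled every 2 min, 3 doses per animal, top cumulative dose 10 mg/kg. ECG-triggered tachograph heart rate. D150 (dose lowering rate 150 beats/min) read graphically from log dose–response curves; n = 6 rats.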

[3] = species: Rattus norvegicus; assay: Evaluated for decreased heart rate in spinal rats, relative activity was determined; type: functional; in short: as §1
[4] = Dissociation constant (pKa); type: physicochemical
[5] = species: Cavia porcellus; assay: Evaluated for decrease in contractility in isolated guinea pig atria; type: functional
In short: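 Electrically driven left guinea pig atria (300–500 g, either sex) in modified Tyrode's gassed 98% O2/2% CO2, 30 °C, 1 g resting tension. Stimulation 3 ms rectangular pulses at 1.5× threshold, 2.5 Hz, after 20 min equilibration. Isometric force in grams. Concentrations added cumulatively, doubled every 10 min, one atrium per experiment. EC30 (30% fall from predrug value) read from curves.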

[6] = species: Cavia porcellus; assay: Evaluated for decrease in maximal driving frequency in isolated guinea pig atria; type: functional
In short: (§2)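 Guinea pig left atria in modified Tyrode's gassed 98% O2/2% CO2, 1 g resting tension, driven with 1 ms pulses at 3× threshold. Runs separated by 5 min at 0.5 Hz. Control is the mean of 3 predrug runs; the value is the mean of runs at 5 and 10 min after each cumulative addition, concentration doubled every 10 min. EC30 read from curves.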

[7] = species: Cavia porcellus; assay: Evaluated for decrease in spontaneous frequency of atrial rate in isolated guinea pig atria; type: functional; details: Cardiac atrium
In short: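 Atria dissected from guinea pigs of various breeds (300–500 g, either sex) and suspended in modified Tyrode's solution gassed with 98% O2/2% CO2, resting tension 1 g. Spontaneously beating atria at 37 °C, equilibrated at least 30 min until rate stable within 5 beats/min. Drug added cumulatively, concentration doubled every 10 min. EC30 = concentration reducing predrug rate by 30%, read from curves.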

[8] = EC30 ratio of contractility to atrial rate in isolated guinea pig atria; type: functional, Cardiac atrium
In short: (§3)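 Ratios of EC30 values from isolated guinea pig atria. Atrial rate was measured in spontaneously beating atria at 37 °C after at least 30 min of equilibration, until rate varied by no more than 5 beats/min. Contractility was measured in left atria driven at 2.5 Hz, 30 °C. Maximal driving frequency was found by stepwise pacing. Compound was added cumulatively, concentration doubled every 10 min.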

[9] = EC30 ratio of maximal driving frequency to atrial rate in isolated guinea pig atria; type: functional, Cardiac atrium; in short: as §3
[10] = Ratio of contractility to atrial rate in isolated guinea pig atria; type: functional, Cardiac atrium; in short: as §3
[11] = species: Cavia porcellus; assay: Evaluated for increase in maximal driving frequency in isolated guinea pig atria; type: functional; in short: as §2

CC(C)=CCN(C1=NCCN1)c1c(Br)cccc1Br
logD [1]: -0.14
D150 [2]: 3.5 mg/kg
Relative activity [3]: 0.18
pKa [4]: 10.8

C=C(C)CCN(C1=NCCN1)c1c(Br)cccc1Br
logD [1]: 0.02
D150 [2]: 1.03 mg/kg
Relative activity [3]: 0.6
pKa [4]: 10.9

Cc1cccc(Cl)c1N(CC1CC1)C1=NCCN1
logD [1]: -0.99
D150 [2]: 1.85 mg/kg
Relative activity [3]: 0.34
pKa [4]: 11.3

Brc1cccc(N(CC2CC2)C2=NCCN2)c1Br
logD [1]: -0.41
D150 [2]: 7.5 mg/kg
Relative activity [3]: 0.083
pKa [4]: 11.1

CCCN(C1=NCCN1)c1c(Br)cccc1Br
logD [1]: -0.55
D150 [2]: 0.65 mg/kg
Relative activity [3]: 0.95
pKa [4]: 11

Clc1cccc(Br)c1N(CC1CC1)C1=NCCN1
logD [1]: -0.79
D150 [2]: 0.42 mg/kg
Relative activity [3]: 1.48
pKa [4]: 10.8

C=C[C@H]1CN2CC[C@H]1C[C@@H]2[C@@H](O)c1ccnc2ccc(OC)cc12 [QUINIDINE]
EC30 [5]: 62 µg/mL (≈ 191 µM)
EC30 [6]: 6.5 µg/mL (≈ 20 µM)
EC30 [7]: 7.2 µg/mL (≈ 22.2 µM)
Ratio [8]: 8.6
Ratio [9]: 0.9

Brc1cccc(Br)c1N(CC1CCCCC1)C1=NCCN1
logD [1]: 0.27
D150 [2]: 6.5 mg/kg
Relative activity [3]: 0.095
pKa [4]: 11.2

COc1ccc(CCN(C)CCCC(C#N)(c2ccc(OC)c(OC)c2)C(C)C)cc1OC (stereo not given)
EC30 [5]: 0.24 µg/mL (≈ 0.528 µM)
EC30 [6]: 6.5 µg/mL (≈ 14.3 µM)
EC30 [7]: 0.2 µg/mL (≈ 0.44 µM)
Ratio [10]: 1.2

Brc1cccc(Br)c1N(CC1CCC1)C1=NCCN1
logD [1]: -0.06
D150 [2]: 1.2 mg/kg
Relative activity [3]: 0.52
pKa [4]: 10.9

CC(C)CN(C1=NCCN1)c1c(Br)cccc1Br
logD [1]: -0.64
D150 [2]: 1.35 mg/kg
Relative activity [3]: 0.46
pKa [4]: 11

CN(C1=NCCN1)c1c(Br)cccc1Br
D150 [2]: 1.4 mg/kg
pKa [4]: 10.7

Brc1ccc(Br)c(N(CC2CC2)C2=NCCN2)c1
logD [1]: -0.52
D150 [2]: 5 mg/kg
Relative activity [3]: 0.12
pKa [4]: 11

N=C(N)N(CC1CC1)c1c(Br)cccc1Br
logD [1]: -0.63
D150 [2]: >10 mg/kg
Relative activity [3]: <0.062
pKa [4]: 11.9

CCCCCN(C1=NCCN1)c1c(Br)cccc1Br
logD [1]: 0.32
D150 [2]: 1.6 mg/kg
Relative activity [3]: 0.39
pKa [4]: 11

C/C=C/CN(C1=NCCN1)c1c(Br)cccc1Br
logD [1]: -0.49
D150 [2]: 0.7 mg/kg
Relative activity [3]: 0.88
pKa [4]: 11

C=CCN(C1=NCCN1)c1c(Cl)cccc1Cl [ALINIDINE]
logD [1]: -1.66
D150 [2]: 2.5 mg/kg
Relative activity [3]: 0.25
pKa [4]: 10.4

C=C(C)CN(C1=NCCN1)c1c(Br)cccc1Br
logD [1]: -0.66
D150 [2]: 2.1 mg/kg
Relative activity [3]: 0.3
pKa [4]: 10.7

CC(C)N(C1=NCCN1)c1c(Br)cccc1Br
logD [1]: -0.82
D150 [2]: 2.3 mg/kg
Relative activity [3]: 0.27
pKa [4]: 11.2

Brc1ccc(N(CC2CC2)C2=NCCN2)cc1Br
D150 [2]: >>10 mg kg-1
Relative activity [3]: <<0.062

Fc1cccc(C(F)(F)F)c1N(CC1CC1)C1=NCCN1
logD [1]: -0.95
D150 [2]: 1.8 mg/kg
Relative activity [3]: 0.34
pKa [4]: 10.7

Fc1cccc(Cl)c1N(CC1CC1)C1=NCCN1
logD [1]: -0.98
D150 [2]: 0.74 mg/kg
Relative activity [3]: 0.84
pKa [4]: 10.8

Brc1cccc(Br)c1N(C1=NCCN1)C1CCCCC1
logD [1]: 0.14
D150 [2]: 2.6 mg/kg
Relative activity [3]: 0.24
pKa [4]: 11.3

C=CCN(C1=NCCN1)c1c(Br)cccc1Br
logD [1]: -0.75
D150 [2]: 1.5 mg/kg
Relative activity [3]: 0.41
pKa [4]: 10.7

Brc1cccc(Br)c1N(Cc1cccs1)C1=NCCN1
logD [1]: -0.1
D150 [2]: 1.9 mg/kg
Relative activity [3]: 0.33
pKa [4]: 10.5

Brc1cccc(Br)c1N(CC1CC1)C1=NCCCN1
logD [1]: -1.03
D150 [2]: 1.1 mg/kg
Relative activity [3]: 0.56
pKa [4]: 12.4

C#CCN(C1=NCCN1)c1c(Br)cccc1Br
logD [1]: -0.18
D150 [2]: 1.25 mg/kg
Relative activity [3]: 0.5
pKa [4]: 10.1

Brc1cccc(Br)c1N(CC1CCCC1)C1=NCCN1
logD [1]: 0.32
D150 [2]: 1.3 mg/kg
Relative activity [3]: 0.48
pKa [4]: 10.9

Clc1cccc(Cl)c1N(CC1CC1)C1=NCCN1
logD [1]: -0.92
D150 [2]: 0.65 mg/kg
Relative activity [3]: 0.95
pKa [4]: 10.9

Brc1cccc(Br)c1N(CC1CC1)C1=NCCN1
logD [1]: -1.12
EC30 [5]: 95 µg/mL (≈ 255 µM)
EC30 [6]: 12 µg/mL (≈ 32.2 µM)
EC30 [7]: 0.65 µg/mL (≈ 1.74 µM)
D150 [2]: 0.62 mg/kg
Relative activity [3]: 1
Ratio [8]: 146
Ratio [9]: 18
pKa [4]: 10.9

CCN(C1=NCCN1)c1c(Br)cccc1Br
logD [1]: -1.01
D150 [2]: 0.75 mg/kg
Relative activity [3]: 0.83
pKa [4]: 11.1

Brc1ccccc1N(CC1CC1)C1=NCCN1
logD [1]: -1.3
D150 [2]: 4.4 mg/kg
Relative activity [3]: 0.14
pKa [4]: 11.2

Fc1cccc(F)c1N(CC1CC1)C1=NCCN1
logD [1]: -1.41
D150 [2]: 4.8 mg/kg
Relative activity [3]: 0.13
pKa [4]: 10.3

Brc1cccc(Br)c1N(Cc1ccco1)C1=NCCN1
logD [1]: -0.52
D150 [2]: 2.8 mg/kg
Relative activity [3]: 0.22
pKa [4]: 10.5

CC(C)CCN(C1=NCCN1)c1c(Br)cccc1Br
logD [1]: 0.16
D150 [2]: 1.3 mg/kg
Relative activity [3]: 0.48
pKa [4]: 10.9

Brc1cccc(Br)c1N(Cc1ccccc1)C1=NCCN1
logD [1]: -0.05
D150 [2]: 2.5 mg/kg
Relative activity [3]: 0.25
pKa [4]: 10.4

CCCCN(C1=NCCN1)c1c(Br)cccc1Br
logD [1]: -2.5
D150 [2]: 1.35 mg/kg
Relative activity [3]: 0.46
pKa [4]: 11

Brc1cccc(Br)c1N(C1=NCCN1)C1CCCC1
logD [1]: -0.29
D150 [2]: 1 mg/kg
Relative activity [3]: 0.62
pKa [4]: 11.2

Brc1ccc(N(CC2CC2)C2=NCCN2)c(Br)c1
logD [1]: -0.31
D150 [2]: 10 mg/kg
Relative activity [3]: 0.062
pKa [4]: 11.2

Fc1cccc(Br)c1N(CC1CC1)C1=NCCN1
logD [1]: -1.03
D150 [2]: 1.5 mg/kg
Relative activity [3]: 0.41
pKa [4]: 10.7

C[N+](C)(C)CCOC(N)=O.[Cl-] [CARBACHOL]
EC30 [5]: 0.0065 µg/mL
EC30 [7]: 0.029 µg/mL
EC30 [11]: 0.09 µg/mL
Ratio [10]: 0.22

C=CCCN(C1=NCCN1)c1c(Br)cccc1Br
logD [1]: -0.63
D150 [2]: 1 mg/kg
Relative activity [3]: 0.62
pKa [4]: 11.2
